{
  "source": "paper PMC6980747",
  "about": "(Cell chemical biology, 2019)",
  "key": {"[1]": {"test_system": "ZR-75-1 cells", "assay": "Growth rate inhibition", "assay_type": "cell-based", "conditions": "ZR-75-1, 72-hour treatment"}, "[2]": {"test_system": "pPRAS40 in T47D and MDA-MB-468 cells", "assay": "Time course and washout immunoblots of pPRAS40", "assay_type": "cell-based", "conditions": "for pPRAS40 levels over time: 250 nM, T47D and MDA-MB-468, continuous treatment; for pPRAS40 levels after washout: 12 hours treatment with 250 nM, then washout"}, "[3]": {"test_system": "pPRAS40, pGSK3β, pS6 in T47D cells", "assay": "Immunoblot of downstream AKT signaling in T47D cells", "assay_type": "cell-based", "conditions": "24 hours"}, "[4]": {"test_system": "AKT1, AKT2, AKT3 in MDA-MB-468 cells", "assay": "Immunoblot of AKT isoform degradation in MDA-MB-468 cells", "assay_type": "cell-based"}, "[5]": {"test_system": "Ikaros (IKZF1) and Aiolos (IKZF3)", "assay": "Immunoblot of Ikaros and Aiolos degradation", "assay_type": "cell-based", "conditions": "24 hours of drug treatment", "outline": "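Cells were seeded at 250,000/mL (T47D at 200,000/mL) in RPMI or DMEM with 10% serum, left overnight, then given test compound. They were lysed 15 min in RIPA (pH 7.5) with 0.1% SDS, phosphatase and protease inhibitors, cleared at 14,000 rpm for 10 min at 4°C, and protein-normalized. Lysates went through SDS-PAGE and nitrocellulose transfer, milk block, primary antibodies at 4°C overnight, and fluorescent secondaries 1 h RT. Imaging was on a LI-COR Odyssey.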"}, "[6]": {"test_system": "MDA-MB-468 and HCC1937 cells", "assay": "Growth rate inhibition", "assay_type": "cell-based", "conditions": "MDA-MB-468 and HCC1937, 72-hour treatment"}, "[7]": {"biological_target": "AKT3 (Homo sapiens, UniProt Q9Y243)", "sequence (Q9Y243 whole entry)": "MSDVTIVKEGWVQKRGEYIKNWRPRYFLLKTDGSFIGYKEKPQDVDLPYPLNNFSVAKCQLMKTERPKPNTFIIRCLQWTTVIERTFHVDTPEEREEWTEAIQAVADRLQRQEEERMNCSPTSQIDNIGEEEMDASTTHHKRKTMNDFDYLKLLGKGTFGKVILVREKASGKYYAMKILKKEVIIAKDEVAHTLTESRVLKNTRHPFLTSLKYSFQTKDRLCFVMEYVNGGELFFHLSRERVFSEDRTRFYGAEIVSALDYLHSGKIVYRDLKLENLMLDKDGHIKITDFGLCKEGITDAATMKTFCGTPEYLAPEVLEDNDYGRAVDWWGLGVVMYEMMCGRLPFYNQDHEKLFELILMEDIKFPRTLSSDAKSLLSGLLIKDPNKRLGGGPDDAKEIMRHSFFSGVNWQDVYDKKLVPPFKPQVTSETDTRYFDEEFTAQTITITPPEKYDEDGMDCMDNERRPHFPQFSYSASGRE", "assay": "Z'-LYTE FRET-based kinase inhibition assay, AKT3", "assay_type": "biochemical"}, "[8]": {"biological_target": "RET (V804M) (Homo sapiens, UniProt P07949, V804M)", "sequence (P07949 29-1114 V804M)": "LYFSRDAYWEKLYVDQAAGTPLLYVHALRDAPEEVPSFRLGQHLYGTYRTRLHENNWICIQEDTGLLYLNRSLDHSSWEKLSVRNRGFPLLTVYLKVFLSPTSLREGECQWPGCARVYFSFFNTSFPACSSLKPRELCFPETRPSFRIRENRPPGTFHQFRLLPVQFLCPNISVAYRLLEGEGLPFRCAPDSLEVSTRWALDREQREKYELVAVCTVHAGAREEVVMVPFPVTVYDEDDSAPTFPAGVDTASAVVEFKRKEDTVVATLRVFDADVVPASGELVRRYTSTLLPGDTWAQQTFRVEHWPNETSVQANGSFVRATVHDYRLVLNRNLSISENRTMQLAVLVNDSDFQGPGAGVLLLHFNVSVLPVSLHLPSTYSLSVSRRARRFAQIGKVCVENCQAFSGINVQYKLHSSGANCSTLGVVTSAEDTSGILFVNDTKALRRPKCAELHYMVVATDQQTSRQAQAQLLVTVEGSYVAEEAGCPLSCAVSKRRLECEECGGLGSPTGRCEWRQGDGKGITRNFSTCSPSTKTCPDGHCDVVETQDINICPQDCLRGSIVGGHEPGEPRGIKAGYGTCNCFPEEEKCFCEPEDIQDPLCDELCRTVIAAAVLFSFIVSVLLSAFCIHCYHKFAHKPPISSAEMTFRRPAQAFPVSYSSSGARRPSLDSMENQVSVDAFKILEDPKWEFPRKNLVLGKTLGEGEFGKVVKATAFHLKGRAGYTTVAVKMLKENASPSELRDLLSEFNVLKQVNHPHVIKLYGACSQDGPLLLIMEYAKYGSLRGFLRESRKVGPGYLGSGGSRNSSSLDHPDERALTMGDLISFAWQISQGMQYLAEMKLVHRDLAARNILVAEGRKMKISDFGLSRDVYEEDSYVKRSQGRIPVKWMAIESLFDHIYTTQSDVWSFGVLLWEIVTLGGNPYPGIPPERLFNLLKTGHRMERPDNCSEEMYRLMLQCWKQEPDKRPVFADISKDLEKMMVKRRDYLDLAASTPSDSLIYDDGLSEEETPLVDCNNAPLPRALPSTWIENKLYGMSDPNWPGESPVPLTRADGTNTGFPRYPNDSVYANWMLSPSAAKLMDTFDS", "assay": "LanthaScreen assay, RET", "assay_type": "biochemical"}, "[9]": {"test_system": "AKT isoforms in T47D cells", "assay": "Immunoblot of AKT degradation in T47D cells", "assay_type": "cell-based", "conditions": "24-hour treatment, 250 nM"}, "[10]": {"biological_target": "T1, S6K1 (Homo sapiens, UniProt P23443)", "T1 sequence (P23443 whole entry)": "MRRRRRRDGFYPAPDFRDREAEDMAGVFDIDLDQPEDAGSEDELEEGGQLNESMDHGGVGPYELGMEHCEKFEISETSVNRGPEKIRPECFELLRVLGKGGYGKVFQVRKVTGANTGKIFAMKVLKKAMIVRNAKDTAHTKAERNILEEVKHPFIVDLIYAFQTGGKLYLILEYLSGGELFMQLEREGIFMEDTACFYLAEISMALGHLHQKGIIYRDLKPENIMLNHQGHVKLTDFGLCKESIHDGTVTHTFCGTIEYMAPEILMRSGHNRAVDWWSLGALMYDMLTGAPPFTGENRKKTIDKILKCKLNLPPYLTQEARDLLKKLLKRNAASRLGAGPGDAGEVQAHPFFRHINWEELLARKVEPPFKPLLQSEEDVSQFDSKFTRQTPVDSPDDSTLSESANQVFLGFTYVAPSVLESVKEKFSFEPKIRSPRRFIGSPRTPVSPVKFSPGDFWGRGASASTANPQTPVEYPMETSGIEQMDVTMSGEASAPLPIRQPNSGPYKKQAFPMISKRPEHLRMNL", "assay": "Z'-LYTE kinase assay, S6K1", "assay_type": "biochemical"}, "[11]": {"biological_target": "PKG1 (Homo sapiens, UniProt Q13976)", "sequence (Q13976 whole entry)": "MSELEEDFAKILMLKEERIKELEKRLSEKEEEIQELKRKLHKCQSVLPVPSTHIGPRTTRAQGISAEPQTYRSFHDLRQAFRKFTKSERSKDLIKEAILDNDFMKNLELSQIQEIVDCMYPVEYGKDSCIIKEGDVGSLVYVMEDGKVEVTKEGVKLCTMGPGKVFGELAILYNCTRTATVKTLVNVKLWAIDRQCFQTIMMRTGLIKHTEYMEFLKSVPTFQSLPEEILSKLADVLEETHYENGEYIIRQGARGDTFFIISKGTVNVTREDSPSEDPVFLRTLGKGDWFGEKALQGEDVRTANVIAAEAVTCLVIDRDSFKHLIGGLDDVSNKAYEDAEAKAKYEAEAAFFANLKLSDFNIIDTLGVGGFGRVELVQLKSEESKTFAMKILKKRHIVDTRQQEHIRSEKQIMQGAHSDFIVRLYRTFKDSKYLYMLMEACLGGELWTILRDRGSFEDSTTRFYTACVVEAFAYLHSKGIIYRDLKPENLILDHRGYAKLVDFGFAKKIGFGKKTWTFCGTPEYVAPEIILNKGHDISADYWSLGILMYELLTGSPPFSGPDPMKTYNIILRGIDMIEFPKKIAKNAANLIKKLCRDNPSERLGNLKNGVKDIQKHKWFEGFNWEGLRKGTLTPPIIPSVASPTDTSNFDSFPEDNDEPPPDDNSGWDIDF", "assay": "Z'-LYTE kinase assay, PKG1", "assay_type": "biochemical"}, "[12]": {"biological_target": "T1, S6K1", "assay": "Immunoblot of S6K1 degradation", "assay_type": "cell-based"}, "[13]": {"test_system": "AKT in T47D and MDA-MB-468 cells", "assay": "Time course and washout immunoblots of AKT levels", "assay_type": "cell-based"}, "[14]": {"test_system": "MOLT4 cells proteome", "assay": "TMT quantitative mass spectrometry proteomics in MOLT4 cells", "assay_type": "cell-based, human", "conditions": "MOLT4, 250 nM, 4 hours, vs DMSO"}, "[15]": {"biological_target": "AKT1 (Homo sapiens, UniProt P31749)", "sequence (P31749 whole entry)": "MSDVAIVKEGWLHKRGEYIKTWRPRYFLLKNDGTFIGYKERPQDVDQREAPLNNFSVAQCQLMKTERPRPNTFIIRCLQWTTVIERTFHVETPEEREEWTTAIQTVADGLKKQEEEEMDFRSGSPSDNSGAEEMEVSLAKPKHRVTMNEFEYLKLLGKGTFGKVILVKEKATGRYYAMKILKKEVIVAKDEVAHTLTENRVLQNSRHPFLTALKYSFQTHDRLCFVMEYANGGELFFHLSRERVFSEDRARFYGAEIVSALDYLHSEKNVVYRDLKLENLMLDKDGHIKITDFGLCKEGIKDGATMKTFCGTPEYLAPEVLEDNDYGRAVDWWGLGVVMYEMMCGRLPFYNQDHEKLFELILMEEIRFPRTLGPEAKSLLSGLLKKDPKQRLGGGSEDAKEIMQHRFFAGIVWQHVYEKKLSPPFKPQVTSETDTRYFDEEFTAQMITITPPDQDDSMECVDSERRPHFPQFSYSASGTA", "assay": "Z'-LYTE FRET-based kinase inhibition assay, AKT1", "assay_type": "biochemical"}, "[16]": {"biological_target": "AKT2 (Homo sapiens, UniProt P31751)", "sequence (P31751 whole entry)": "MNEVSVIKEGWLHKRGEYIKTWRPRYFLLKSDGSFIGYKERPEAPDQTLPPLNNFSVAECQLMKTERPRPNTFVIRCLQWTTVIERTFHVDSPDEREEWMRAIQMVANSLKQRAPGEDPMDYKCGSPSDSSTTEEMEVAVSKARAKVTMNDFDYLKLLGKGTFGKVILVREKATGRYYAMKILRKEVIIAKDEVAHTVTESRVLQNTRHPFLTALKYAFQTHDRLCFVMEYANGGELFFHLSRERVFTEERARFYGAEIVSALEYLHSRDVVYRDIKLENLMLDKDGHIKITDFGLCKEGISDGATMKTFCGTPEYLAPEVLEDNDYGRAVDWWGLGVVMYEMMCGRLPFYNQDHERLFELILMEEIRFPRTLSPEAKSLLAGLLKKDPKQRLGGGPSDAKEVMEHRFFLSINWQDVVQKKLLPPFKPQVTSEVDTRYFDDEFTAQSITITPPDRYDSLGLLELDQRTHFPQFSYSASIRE", "assay": "Z'-LYTE FRET-based kinase inhibition assay, AKT2", "assay_type": "biochemical"}, "[17]": {"test_system": "ZR-75-1, T47D, LNCaP, and MCF-7 cells", "assay": "Growth rate inhibition", "assay_type": "cell-based", "conditions": "72-hour treatment, Figures 3A-D"}},
  "data": [
    {"smiles": "CC(C)NC[C@@H](C(=O)N1CCN(c2ncnc3c2[C@H](C)C[C@H]3O)CC1)c1ccc(Cl)cc1", "note": "[GDC-0068, ipatasertib, reference compound]", "values": [
      {"measurement": "GR50", "setting": "[1]", "result": 229, "unit": "nM"},
      {"measurement": "pPRAS40 levels over time", "setting": "[2]", "result": "less pronounced inhibition of pPRAS40"},
      {"measurement": "pPRAS40 levels after washout", "setting": "[2]", "result": "rebound of pPRAS40"},
      {"measurement": "dose required to observe comparable effects on pPRAS40, pGSK3β, and pS6", "setting": "[3]; comparable to 250 nM INY-03-041", "result": "up to 1 μM"}
    ]},
    {"smiles": "C[C@@H]1C[C@@H](O)c2ncnc(N3CCN(C(=O)[C@H](CNCCCCCCCCCCc4cccc5c4CN(C4CCC(=O)N(C)C4=O)C5=O)c4ccc(Cl)cc4)CC3)c21", "note": "(stereo partly drawn) [INY-03-112, 3-(4-(10-(((S)-2-(4-chlorophenyl)-3-(4-((5R,7R)-7-hydroxy-5-methyl-6,7-dihydro-5H-cyclopenta[d]pyrimidin-4-yl)piperazin-1-yl)-3-oxopropyl)amino)decyl)-1-oxoisoindolin-2-yl)-1-methylpiperidine-2,6-dione]", "values": [
      {"measurement": "AKT isoform degradation", "setting": "[4]; MDA-MB-468, immunoblot", "result": "did not induce potent degradation of any AKT isoform"},
      {"measurement": "GR50", "setting": "[1]", "result": 413, "unit": "nM"}
    ]},
    {"smiles": "C[C@@H]1C[C@@H](O)c2ncnc(N3CCN(C(=O)[C@H](CNCCCCCCCCCCc4cccc5c4CN(C4CCC(=O)NC4=O)C5=O)c4ccc(Cl)cc4)CC3)c21", "note": "(stereo partly drawn) [INY-03-041, 3-(4-(10-(((S)-2-(4-chlorophenyl)-3-(4-((5R,7R)-7-hydroxy-5-methyl-6,7-dihydro-5H-cyclopenta[d]pyrimidin-4-yl)piperazin-1-yl)-3-oxopropyl)amino)decyl)-1-oxoisoindolin-2-yl)piperidine-2,6-dione]", "values": [
      {"measurement": "IKZF1 and IKZF3 degradation (immunoblot)", "setting": "[5]", "result": "weak IKZF1 and IKZF3 degradation"},
      {"measurement": "concentration at which IKZF1 and IKZF3 degradation was seen", "setting": "[5]", "result": "≥ 500", "unit": "nM"},
      {"measurement": "GR50 comparison", "setting": "[6]", "result": "no apparent differences in GR50 values between INY-03-041 and INY-03-112"},
      {"measurement": "IC50", "setting": "[7]", "result": 3.5, "unit": "nM"},
      {"measurement": "IC50", "setting": "[8]", "result": "> 10000", "unit": "nM"},
      {"measurement": "time to partial degradation of all AKT isoforms", "setting": "[4]; MDA-MB-468, 250 nM", "result": "≤ 4", "unit": "h"},
      {"measurement": "concentration at which diminished AKT degradation (hook effect) was observed", "setting": "[4]; MDA-MB-468, 12-hour treatment", "result": "≥ 500", "unit": "nM"},
      {"measurement": "GR50", "setting": "[1]", "result": 16, "unit": "nM"},
      {"measurement": "fold increased potency compared to GDC-0068 (GR50)", "setting": "[1]", "result": 14, "unit": "fold"},
      {"measurement": "AKT isoform levels after treatment", "setting": "[9]", "result": "no detectable levels of all three AKT isoforms"},
      {"measurement": "pPRAS40 levels over time", "setting": "[2]", "result": "significantly reduced for up to 96 hours"},
      {"measurement": "pPRAS40 levels after washout", "setting": "[2]", "result": "potently suppressed levels of pPRAS40 for up to 96 hours after washout"},
      {"measurement": "IC50", "setting": "[10]", "result": 37.3, "unit": "nM"},
      {"measurement": "IC50", "setting": "[11]", "result": 33.2, "unit": "nM"},
      {"measurement": "concentration that significantly reduced pPRAS40, pGSK3β, and pS6 levels", "setting": "[3]", "result": 250, "unit": "nM"},
      {"measurement": "S6K1 degradation (immunoblot)", "setting": "[12]", "result": "did not induce S6K1 degradation"},
      {"measurement": "duration of sustained destabilization of all three AKT isoforms", "setting": "[13]; 250 nM, T47D and MDA-MB-468", "result": "at least 96 hours"},
      {"measurement": "AKT levels after compound washout", "setting": "[13]; 12 hours treatment with 250 nM, then washout", "result": "no detectable rebound of AKT levels for up to 96 hours"},
      {"measurement": "S6K1 and PKG1 abundance (proteomics)", "setting": "[14]", "result": "no downregulation of either kinases was observed"},
      {"measurement": "change in protein abundance (proteomics)", "setting": "[14]", "result": "significant downregulation of all three AKT isoforms, as well as RNF166"},
      {"measurement": "IC50", "setting": "[15]", "result": 2, "unit": "nM"},
      {"measurement": "IC50", "setting": "[16]", "result": 6.8, "unit": "nM"}
    ]},
    {"smiles": "Nc1cccc2c1CN(C1CCC(=O)NC1=O)C2=O", "note": "(centres unmarked) [lenalidomide]", "values": [
      {"measurement": "anti-proliferative effects", "setting": "[17]", "result": "did not have strong anti-proliferative effects"}
    ]}
  ]
}
